Experimental data as given in PMC6544545 (Nature microbiology, 2018).

How the values were obtained:
E. coli mutant strains = test: Relative MIC measurement of mutant and evolved strains; type: cell-based, Escherichia coli
wild-type E. coli = test: Experimental evolution of resistance followed by MIC measurement; type: cell-based, Escherichia coli
[1] = system: E. coli K12 wild-type and antibiotic-resistant strains; test: Antibiotic-PGLA combination screen; type: cell-based, Escherichia coli; settings: Loewe additivity, EC90%
Method in brief: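 E. coli K12 BW25113 wild-type and 21 strains adapted to one of 10 antibiotics were tested. Single agents ran as 1.6-fold 8-step dilutions spanning 10.5x below to 2.6x above each strain's MIC, plus dilution series at 7 antibiotic:peptide ratios (7:1 to 1:7). Wells received 5×10^4 cells from overnight culture, then 24 h at 30°C, 300 rpm, OD600. Expected (Loewe) and measured EC90% gave CIr per ratio; CI is the mean of the 7 CIr values.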

[2] = system: antibiotic-resistant bacteria; test: Antibiotic MIC in the presence of subinhibitory PGLA; type: cell-based, Escherichia coli; settings: tetracycline (TET) resistant strain; ½ MIC PGLA (MIC against the wild-type)
Method in brief: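 Each level was tested alone and alongside MIC determination of the antibiotic the strain was adapted to. Growth with peptide alone was scored as growth rate.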

[3] = system: 60 antibiotic-resistant Escherichia coli strains; type: cell-based
[4] = system: antibiotic-resistant E. coli strains; test: Membrane integrity measurement; type: cell-based, Escherichia coli; settings: sensitive strains could not grow on medium with 6% bile acid
Method in brief: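 Bile acid sensitivity came from the high-throughput screen in MS medium. About 103 bacteria/ml were pin-inoculated and grown 24 h at 30°C, 300 rpm, with OD600 read once. Resistant strains ran in 4 replicates and wild-type in 12 on the same plate, and growth arrest was scored per well. Strains unable to grow with 6% bile acid were grouped as sensitive.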

CAP18-resistant bacteria = test: Susceptibility of CAP18-resistant evolved bacteria to antibiotics; type: cell-based; settings: preliminary results

O=C1CN(/N=C/c2ccc([N+](=O)[O-])o2)C(=O)N1 [nitrofurantoin]
effect of ompC loss-of function mutation on susceptibility (E. coli mutant strains; ompC mutation inserted into wild-type E. coli): conferred resistance

Peptide Glycine-Leucine Amide [PGLA]
susceptibility of the marR single point mutant (marR*) (E. coli mutant strains; marR mutation in E. coli BW25113 or E. coli ATCC 25922): collateral sensitivity
evolution of resistance to the peptide (wild-type E. coli; laboratory evolution, 160 generations): marginal
cross-resistance between PGLA and ciprofloxacin or tetracycline in evolved lines (wild-type E. coli; laboratory-evolved lines): no substantial cross-resistance
interaction of PGLA with tetracycline (TET), wild-type strain ([1]; E. coli K12 wild-type, 0.86<CI<1.14 no interaction): no interaction
interaction of PGLA with tetracycline (TET), tetracycline-resistant strain TET3 ([1]; TET3, CI≤0.86 synergism): strong synergism
growth rate reduction by the peptide applied alone [2]: 40%

bactenecin 5 (RFRPPIRRPPIRPPFYPPFRPPIRPPIFPPIRPPFRPPLGPFP; Bactenecin-5; UniProt P19660 131-173, looked up) [BAC5]
interaction of tobramycin-resistant strains with the peptide ([3]; tobramycin-resistant E. coli strains): cross-resistance rather than collateral sensitivity

bile acid
percentage of antibiotic-resistant strains more susceptible than the wild-type [4]: 75%

cecropin P1 [CP1]
collateral sensitivity of antibiotic-resistant strains towards the peptide ([3]; 60 laboratory-evolved antibiotic-resistant E. coli strains): rarely show collateral sensitivity

rabbit 18-kDa cationic antimicrobial protein [CAP18]
consequence of evolving resistance to the peptide (CAP18-resistant bacteria): collateral sensitivity to several conventional antibiotics
